Test results published in ChEMBL document CHEMBL4251624, “Synthesis of podophyllotoxin linked β-carboline congeners as potential anticancer agents and DNA topoisomerase II inhibitors” (Eur J Med Chem, 2018).
The source made the active and inactive calls. The calls are words filed in the database; no cut-off is given here.

Legend:
[1] = system: A549; assay: Cytotoxicity against human A549 cells after 48 hrs by MTT assay; type: functional, cell-based; conditions: A549, 48 h
How it was run: (§1)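 MTT assay. Cells seeded at 1×10^4 per well in DMEM or MEM with 10% FBS and grown 24 h at 37 °C under CO2. Compounds added for 48 h, then MTT (5 mg/mL stock) for 4 h. Formazan dissolved in DMSO and read at 570 nm. IC50 is the average of three independent experiments.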

[2] = system: HEK293; assay: Cytotoxicity against HEK293 cells after 48 hrs by MTT assay; type: cell-based; conditions: Homo sapiens, HEK293, 48 h; how it was run: as §1
[3] = system: MDA-MB-231; assay: Cytotoxicity against human MDA-MB-231 cells after 48 hrs by MTT assay; type: functional, cell-based; conditions: MDA-MB-231, 48 h; how it was run: as §1
[4] = system: HT-29; assay: Cytotoxicity against human HT-29 cells after 48 hrs by MTT assay; type: functional, cell-based; conditions: HT-29, 48 h; how it was run: as §1
[5] = system: DU-145; assay: Cytotoxicity against human DU145 cells after 48 hrs by MTT assay; type: functional, cell-based; conditions: DU-145, 48 h; how it was run: as §1
[6] = system: HeLa; assay: Cytotoxicity against human HeLa cells after 48 hrs by MTT assay; type: functional, cell-based; how it was run: as §1
[7] = system: DU-145; assay: Cell cycle arrest in human DU145 cells assessed as accumulation at sub-G1 phase at 1 uM after 48 hrs by propidium iodide staining based flow cytometry (reference value: 1.49%); type: functional
[8] = species on record: Homo sapiens; assay: Inhibition of topoisomerase-2 (unknown origin) assessed as reduction in ATP-dependent decatenation of kinetoplast DNA at 10 uM after 30 mins by ethidium bromide staining based UV trans-illumination assay
How it was run: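 kDNA decatenation, 20 μl reactions: 120 mM KCl, 50 mM Tris-HCl pH 8, 10 mM MgCl2, 0.5 mM DTT, 0.5 mM ATP, BSA, 200–300 ng kDNA, topo II 5 units. Incubated 37 °C for 30 min, stopped with SDS/proteinase K for 10 min at 37 °C. Products run on 1% agarose at 100 V and visualized by ethidium bromide under UV.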

[9] = system: Calf thymus DNA; assay: Binding affinity to calf thymus DNA assessed as hyperchromic effect […] by UV-Visible spectroscopic method; type: nucleic-acid assay; conditions: Bos taurus
How it was run: (§2)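 UV-visible absorption titration at 25 °C in […] cuvettes. Compound held at 25.0 μM (1 ml, 1 cm path), titrated with 5 μl additions of 25.0 μM CT-DNA in 100 mM Tris-HCl pH 7.0 until absorbance saturated. Spectra recorded 200–400 nm, using freshly prepared stocks.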

[10] = system: DU-145; assay: Induction of DNA damage in human DU145 cells at 10 uM after 24 hrs using propidium iodide stain by electrophoresis based fluorescence microscopic method; type: functional, cell-based
How it was run: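 DU-145 cells treated at 10 μM for 24 h; about 25,000 cells embedded in agarose on slides. Electrophoresis 20 min at 40 V in 0.5% TBE pH 8. Propidium iodide stain 30 min; fluorescence imaging at 20x.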

[11] = system: DU-145; assay: Cell cycle arrest in human DU145 cells assessed as accumulation at G0/G1 phase at 1 uM after 48 hrs by propidium iodide staining based flow cytometry (reference value: 51.28%); type: functional
[12] = system: Calf thymus DNA; assay: Binding affinity to calf thymus DNA assessed as hypochromic effect at 10 uM by fluorescence spectroscopic method; type: nucleic-acid assay; conditions: Bos taurus
How it was run: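 Fluorescence titration at 25 °C in an acid-washed 1 cm quartz cuvette. Compound held constant at 10 μM and titrated with CT-DNA in equal steps (multiples of 0.5 μM), with a spectrum after each addition. Excitation 230 nm, emission recorded up to 600 nm.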

[13] = system: DU-145; assay: Cell cycle arrest in human DU145 cells assessed as accumulation at G2/Mphase at 1 uM after 48 hrs by propidium iodide staining based flow cytometry (reference value: 21.71%); type: functional
[14] = system: Calf thymus DNA; assay: Binding affinity to calf thymus DNA by UV-Visible spectroscopic method; type: nucleic-acid assay; conditions: Bos taurus; how it was run: as §2
[15] = system: Calf thymus DNA; assay: Binding affinity to calf thymus DNA assessed as hypochromicity of positive CD band at 10 to 20 uM by CD spectroscopic method relative to control; type: nucleic-acid assay; conditions: Bos taurus
How it was run: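 CD spectra of 10 μM CT-DNA in 100 mM Tris-HCl pH 7.0, alone and with 10.0 or 20 μM compound (1:1 and 1:2 DNA:complex). Recorded 200–350 nm in a 1 mm path cuvette and averaged over 3 scans.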

[16] = system: DU-145; assay: Cell cycle arrest in human DU145 cells assessed as accumulation at S-phase at 1 uM after 48 hrs by propidium iodide staining based flow cytometry (reference value: 24.99%); type: functional

Compound | IC50 [1] | IC50 [2] | IC50 [3] | IC50 [4] | IC50 [5] | IC50 [6] | Activity [7] | inhibition [8] | Activity [9] | Activity [10] | Activity [11] | Activity [12] | Activity [13] | Kb [14] | Activity [15] | Activity [16]
COc1cc([C@@H]2c3cc4c(cc3[C@@H](NC(=O)c3cc5c([nH]c6ccccc65)c(-c5cccnc5)n3)[C@H]3COC(=O)[C@H]23)OCO4)cc(OC)c1OC | 2.55 µM | 84.3 µM | 3.05 µM | 6.36 µM | 1.98 µM | 4.72 µM | – | – | – | – | – | – | – | – | – | –
COc1cc([C@@H]2c3cc4c(cc3[C@@H](NC(=O)c3cc5c([nH]c6ccccc65)c(-c5cccc(F)c5)n3)[C@H]3COC(=O)[C@H]23)OCO4)cc(OC)c1OC | 36.4 µM | 104 µM | 80.4 µM | 55.7 µM | 48.4 µM | 26.5 µM | – | – | – | – | – | – | – | – | – | –
COc1cc([C@@H]2c3cc4c(cc3[C@@H](NC(=O)c3cc5c([nH]c6ccccc65)c(-c5cccc(Cl)c5)n3)[C@H]3COC(=O)[C@H]23)OCO4)cc(OC)c1OC | 3.16 µM | 131 µM | 3.29 µM | 5.26 µM | 2.41 µM | 6.09 µM | – | – | – | – | – | – | – | – | – | –
COc1cc([C@@H]2c3cc4c(cc3[C@@H](NC(=O)c3cc5c([nH]c6ccccc65)c(-c5ccc(Cl)cc5)n3)[C@H]3COC(=O)[C@H]23)OCO4)cc(OC)c1OC | 3.98 µM | 58.9 µM | 3.87 µM | 5.77 µM | 2.65 µM | 6.61 µM | – | – | – | – | – | – | – | – | – | –
COc1cc([C@@H]2c3cc4c(cc3[C@@H](NC(=O)c3cc5c([nH]c6ccccc65)c(-c5ccc(F)c(F)c5)n3)[C@H]3COC(=O)[C@H]23)OCO4)cc(OC)c1OC | 2.24 µM | 106 µM | 2.9 µM | 3.53 µM | 1.14 µM | 3.72 µM | 10.9% | Active | Active | Active | 18.41% | Active | 28.08% | 1 ×10⁴ /M | Active | 39.65%
COc1cc([C@@H]2c3cc4c(cc3[C@@H](NC(=O)c3cc5c([nH]c6ccccc65)c(-c5ccc(C)cc5)n3)[C@H]3COC(=O)[C@H]23)OCO4)cc(OC)c1OC | 16.8 µM | 59.4 µM | 16.4 µM | 20 µM | 8.74 µM | 9.77 µM | – | – | – | – | – | – | – | – | – | –
COc1ccc(-c2nc(C(=O)N[C@@H]3c4cc5c(cc4[C@@H](c4cc(OC)c(OC)c(OC)c4)[C@H]4C(=O)OC[C@@H]43)OCO5)cc3c2[nH]c2ccccc23)cc1 | 29.4 µM | 65 µM | 34 µM | 35.6 µM | 16.8 µM | 21.9 µM | – | – | – | – | – | – | – | – | – | –
COc1ccccc1-c1nc(C(=O)N[C@@H]2c3cc4c(cc3[C@@H](c3cc(OC)c(OC)c(OC)c3)[C@H]3C(=O)OC[C@@H]32)OCO4)cc2c1[nH]c1ccccc12 | 1.94 µM | 107 µM | 2.69 µM | 4.3 µM | 1.41 µM | 4.12 µM | – | – | – | – | – | – | – | – | – | –
COc1cc([C@@H]2c3cc4c(cc3[C@@H](NC(=O)c3cc5c([nH]c6ccccc65)c(-c5ccc(F)cc5)n3)[C@H]3COC(=O)[C@H]23)OCO4)cc(OC)c1OC | 10.2 µM | 109 µM | 10.7 µM | 11.5 µM | 5.07 µM | 15.5 µM | – | – | – | – | – | – | – | – | – | –
COc1cc([C@@H]2c3cc4c(cc3[C@@H](NC(=O)c3cc5c([nH]c6ccccc65)c(-c5ccc6c(c5)OCO6)n3)[C@H]3COC(=O)[C@H]23)OCO4)cc(OC)c1OC | 21.8 µM | 70.6 µM | 34.3 µM | 30.6 µM | 14.5 µM | 15.3 µM | – | – | – | – | – | – | – | – | – | –
COc1cc([C@@H]2c3cc4c(cc3[C@@H](NC(=O)c3cc5c([nH]c6ccccc65)c(-c5ccccc5)n3)[C@H]3COC(=O)[C@H]23)OCO4)cc(OC)c1OC | 2 µM | 75 µM | 2.6 µM | 6.87 µM | 1.68 µM | 5.26 µM | – | – | – | – | – | – | – | – | – | –
COc1ccc(OC)c(-c2nc(C(=O)N[C@@H]3c4cc5c(cc4[C@@H](c4cc(OC)c(OC)c(OC)c4)[C@H]4C(=O)OC[C@@H]43)OCO5)cc3c2[nH]c2ccccc23)c1 | 1.87 µM | 103 µM | 2.64 µM | 2.68 µM | 1.07 µM | 2.92 µM | 10.79% | Active | Active | Active | 18.69% | Active | 29.16% | 1 ×10⁴ /M | Active | 41.44%
COc1cccc2c1C(=O)c1c(O)c3c(c(O)c1C2=O)C[C@@](O)(C(=O)CO)C[C@@H]3O[C@H]1C[C@H](N)[C@H](O)[C@H](C)O1 [DOXORUBICIN] | 1.68 µM | – | 1.32 µM | 1.41 µM | 1.86 µM | – | – | – | – | – | – | – | – | – | – | –
COc1cc([C@@H]2c3cc4c(cc3[C@H](O)[C@H]3COC(=O)[C@H]23)OCO4)cc(OC)c1OC [PODOFILOX] | – | – | 9.76 µM | 2.99 µM | 3.11 µM | 3.04 µM | – | – | – | – | – | – | – | – | – | –
COc1cc([C@@H]2c3cc4c(cc3[C@@H](NC(=O)c3cc5c([nH]c6ccccc65)c(-c5cccc6ccccc56)n3)[C@H]3COC(=O)[C@H]23)OCO4)cc(OC)c1OC | 56.9 µM | 77.3 µM | 27.9 µM | 23 µM | 22 µM | 33 µM | – | – | – | – | – | – | – | – | – | –
COc1cc([C@@H]2c3cc4c(cc3[C@@H](NC(=O)c3cc5c([nH]c6ccccc65)c(-c5ccc(C(F)(F)F)cc5)n3)[C@H]3COC(=O)[C@H]23)OCO4)cc(OC)c1OC | 34.1 µM | 63 µM | 75.9 µM | 46.5 µM | 24.8 µM | 32.1 µM | – | – | – | – | – | – | – | – | – | –
COc1cc(-c2nc(C(=O)N[C@@H]3c4cc5c(cc4[C@@H](c4cc(OC)c(OC)c(OC)c4)[C@H]4C(=O)OC[C@@H]43)OCO5)cc3c2[nH]c2ccccc23)cc(OC)c1OC | 104 µM | 168 µM | 58.8 µM | 86.5 µM | 40.3 µM | 72.9 µM | – | – | – | – | – | – | – | – | – | –
COc1ccc(-c2nc(C(=O)N[C@@H]3c4cc5c(cc4[C@@H](c4cc(OC)c(OC)c(OC)c4)[C@H]4C(=O)OC[C@@H]43)OCO5)cc3c2[nH]c2ccccc23)cc1OC | 12.7 µM | 89.8 µM | 15.5 µM | 14.3 µM | 9.16 µM | 13.4 µM | – | – | – | – | – | – | – | – | – | –
COc1cc([C@@H]2c3cc4c(cc3[C@@H](NC(=O)c3cc5c([nH]c6ccccc65)c(-c5cccc(Oc6ccccc6)c5)n3)[C@H]3COC(=O)[C@H]23)OCO4)cc(OC)c1OC | 5.19 µM | 102 µM | 7.52 µM | 10.3 µM | 3.17 µM | 11.2 µM | – | – | – | – | – | – | – | – | – | –
